The source of these data is ChEMBL document CHEMBL1143845, “In vitro activities of isavuconazole and other antifungal agents against Candida bloodstream isolates” (2007).

Molecules are shown by their SMILES. In brackets after ≈: the same amount, converted by molar mass.

Holding throughout (type): functional
A short description of assay [1]: Antifungal activity against Candida tropicalis bloodstream isolates by broth microdilution method. The procedure, abridged:
(§1)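 CLSI M27-A2 broth microdilution in RPMI 1640 buffered to pH 7.0 with 0.165 M MOPS. Consecutive blood-culture isolates were subcultured at least twice on Sabouraud dextrose agar. Final inoculum was 0.5 × 103 to 2.5 × 10^3 cells/ml against twofold drug dilutions, incubated in air at 35°C for 24–48 h. MIC was read visually as no growth or ≥50% growth reduction versus drug-free control, depending on agent.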

Assay [2] relates to Candida albicans. The experiment in a line: Antifungal activity against Candida albicans bloodstream isolates by broth microdilution method. In short, it runs like this: as §1
In assay [3] the test system is Candida parapsilosis. The experiment in a line: Antifungal activity against Candida parapsilosis bloodstream isolates by broth microdilution method. The settings on record: Lodderomyces parapsilosis. In short, it runs like this: as §1
Assay [4] deals with Candida. The experiment in a line: Antifungal activity against Candida sp. bloodstream isolates by broth microdilution method. In short, it runs like this: as §1
In assay [5] the test system is Pichia kudriavzevii. The experiment in a line: Antifungal activity against Candida krusei bloodstream isolates by broth microdilution method. The procedure, abridged: as §1
Assay [6] deals with Nakaseomyces glabratus. The experiment in a line: Antifungal activity against Candida glabrata bloodstream isolates by broth microdilution method. In short, it runs like this:
as §1

On to `OC(Cn1cncn1)(Cn1cncn1)c1ccc(F)cc1F` [FLUCONAZOLE], for which the MIC50 in assay [1] worked out at 1 µg/mL (≈ 3.27 µM); in assay [2], 0.5 µg/mL (≈ 1.63 µM); in assay [3], 1 µg/mL (≈ 3.27 µM); in assay [4] it was 1 µg/mL (≈ 3.27 µM); in assay [5] it was 32 µg/mL (≈ 104 µM). Besides, the MIC90 was found to be 1 µg/mL (≈ 3.27 µM) in assay [1]; 1 µg/mL (≈ 3.27 µM) in assay [2]; 2 µg/mL (≈ 6.53 µM) in assay [3]; 16 µg/mL (≈ 52.2 µM) in assay [4]; 64 µg/mL (≈ 209 µM) in assay [5].

Turning to `C[C@@H](c1nc(-c2ccc(C#N)cc2)cs1)[C@](O)(Cn1cncn1)c1cc(F)ccc1F` [ISAVUCONAZOLE], the MIC50 amounted to 0.031 µg/mL (≈ 0.0709 µM) in assay [1]; 0.002 µg/mL (≈ 0.00457 µM) in assay [2]; 0.016 µg/mL (≈ 0.0366 µM) in assay [3]; 0.25 µg/mL (≈ 0.571 µM) in assay [6]; 0.016 µg/mL (≈ 0.0366 µM) in assay [4]; 0.5 µg/mL (≈ 1.14 µM) in assay [5]. For the same compound, the MIC90 in assay [1] came to 0.063 µg/mL (≈ 0.144 µM); in assay [2] it was 0.004 µg/mL (≈ 0.00914 µM); in assay [3] it was 0.031 µg/mL (≈ 0.0709 µM); in assay [6], 0.5 µg/mL (≈ 1.14 µM); in assay [4], 0.5 µg/mL (≈ 1.14 µM); in assay [5], 0.5 µg/mL (≈ 1.14 µM).

With `C[C@@H]1[C@H](O)[C@@H](C)/C=C/C=C/C=C/C=C/C=C/C=C/C=C/[C@H](O[C@@H]2O[C@H](C)[C@@H](O)[C@H](N)[C@@H]2O)C[C@@H]2O[C@](O)(C[C@@H](O)C[C@@H](O)[C@H](O)CC[C@@H](O)C[C@@H](O)CC(=O)O[C@H]1C)C[C@H](O)[C@H]2C(=O)O` (stereo in doubt) [AMPHOTERICIN B], the MIC50 is 0.5 µg/mL (≈ 0.541 µM) in assay [1]; 0.25 µg/mL (≈ 0.271 µM) in assay [2]; 0.25 µg/mL (≈ 0.271 µM) in assay [3]; 0.5 µg/mL (≈ 0.541 µM) in assay [6]; 0.25 µg/mL (≈ 0.271 µM) in assay [4]; 0.5 µg/mL (≈ 0.541 µM) in assay [5]. Also, the MIC90 in assay [1], in assay [2], in assay [3], in assay [6], in assay [4] and in assay [5] was 0.5 µg/mL (≈ 0.541 µM) in each case.

For the compound `C[C@@H](c1ncncc1F)[C@](O)(Cn1cncn1)c1ccc(F)cc1F` [VORICONAZOLE], the MIC50 in assay [1] is 0.063 µg/mL (≈ 0.18 µM); in assay [2] it was 0.016 µg/mL (≈ 0.0458 µM); in assay [3] it was 0.031 µg/mL (≈ 0.0887 µM); in assay [6], 0.5 µg/mL (≈ 1.43 µM); in assay [4], 0.031 µg/mL (≈ 0.0887 µM); in assay [5], 0.5 µg/mL (≈ 1.43 µM). The MIC90 was 0.125 µg/mL (≈ 0.358 µM) in assay [1]; 0.031 µg/mL (≈ 0.0887 µM) in assay [2]; 0.125 µg/mL (≈ 0.358 µM) in assay [3]; 2 µg/mL (≈ 5.73 µM) in assay [6]; 0.5 µg/mL (≈ 1.43 µM) in assay [4]; 1 µg/mL (≈ 2.86 µM) in assay [5].

In the case of `CCC(C)n1ncn(-c2ccc(N3CCN(c4ccc(OCC5COC(Cn6cncn6)(c6ccc(Cl)cc6Cl)O5)cc4)CC3)cc2)c1=O` (stereo not given) [ITRACONAZOLE], the MIC50 in assay [1] was 0.031 µg/mL (≈ 0.0439 µM); in assay [2] it was 0.008 µg/mL (≈ 0.0113 µM); in assay [3], 0.016 µg/mL (≈ 0.0227 µM); in assay [6], 0.5 µg/mL (≈ 0.709 µM); in assay [4], 0.016 µg/mL (≈ 0.0227 µM); in assay [5] it was 0.5 µg/mL (≈ 0.709 µM). Moreover, the MIC90 was determined as 0.031 µg/mL (≈ 0.0439 µM) in assay [1]; 0.016 µg/mL (≈ 0.0227 µM) in assay [2]; 0.063 µg/mL (≈ 0.0893 µM) in assay [3]; 1 µg/mL (≈ 1.42 µM) in assay [6]; 0.25 µg/mL (≈ 0.354 µM) in assay [4]; 0.5 µg/mL (≈ 0.709 µM) in assay [5].

Regarding `Nc1nc(=O)[nH]cc1F` [FLUCYTOSINE], the MIC50 is 0.125 µg/mL (≈ 0.968 µM) in assay [1]; 0.125 µg/mL (≈ 0.968 µM) in assay [2]; 0.125 µg/mL (≈ 0.968 µM) in assay [3]; 0.063 µg/mL (≈ 0.488 µM) in assay [6]; 0.063 µg/mL (≈ 0.488 µM) in assay [4]; 16 µg/mL (≈ 124 µM) in assay [5]. Besides, the MIC90 in assay [1] amounted to 128 µg/mL (≈ 992 µM); in assay [2] it was 0.25 µg/mL (≈ 1.94 µM); in assay [3] it was 0.125 µg/mL (≈ 0.968 µM); in assay [6], 0.063 µg/mL (≈ 0.488 µM); in assay [4], 2 µg/mL (≈ 15.5 µM); in assay [5], 16 µg/mL (≈ 124 µM).
